According to ChEMBL document CHEMBL1132701, “Orally active isoxazoline glycoprotein IIb/IIIa antagonists with extended duration of action” (J Med Chem, 1999):

Key:
Canis familiaris [1] = assay: Inhibition of ex vivo platelet aggregation in dogs after 24 hr of administration of iv bolus dose of 0.025 mg/kg; type: functional; settings: Canis lupus familiaris
Outline: (§1)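 Dogs received an iv bolus, mostly 0.025 mg/kg, with some tested at 0.05 mg/kg. Blood was sampled at 1, 5 and 24 h postdose. Ex vivo platelet aggregation was stimulated with ADP (100 μM) and reported as % inhibition; n = 2.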

Homo sapiens [2] = species on record: Homo sapiens; assay: The compound was tested for their ability to inhibit ADP-stimulated platelet aggregation in human platelet rich plasma; type: functional
Outline: (§2)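 IC50 for inhibition of ADP-induced aggregation in human platelet-rich plasma, determined in three donors.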

Canis familiaris [3] = species on record: Canis familiaris; assay: The compound was tested for their ability to inhibit ADP-stimulated platelet aggregation in dog platelet rich plasma; type: functional; settings: Canis lupus familiaris
[4] = molecular target: Integrin alpha-IIb/beta-3 (Canis familiaris); assay: Dissociation constant for activated Fibrinogen Receptor
[5] = molecular target: Integrin alpha-IIb/beta-3 (Canis familiaris); assay: Dissociation constant for unactivated Fibrinogen Receptor
Canis familiaris [6] = assay: Inhibition ex vivo platelet aggregation by the compound in dogs after 5 hr of administration of iv bolus dose of 0.025 mg/kg; type: functional; settings: Canis lupus familiaris; outline: as §1
Canis familiaris [7] = assay: Inhibition of ex vivo platelet aggregation by the compound in dogs after 1 hr of administration of iv bolus dose of 0.025 mg/kg; type: functional; settings: Canis lupus familiaris; outline: as §1
Canis familiaris [8] = species on record: Canis familiaris; assay: The compounds were tested for their ability to inhibit ADP-stimulated platelet aggregation in dog platelet rich plasma; type: functional; settings: Canis lupus familiaris
Homo sapiens [9] = species on record: Homo sapiens; assay: The compound was tested against free acid of DMP 754 to inhibit ADP-stimulated platelet aggregation in human platelet rich plasma; type: functional; outline: as §2
[10] = molecular target: Integrin alpha-IIb/beta-3 (Canis familiaris); assay: Dissociation constant for activated Fibrinogen Receptor; remark: listed apart in the source
[11] = molecular target: Integrin alpha-IIb/beta-3 (Canis familiaris); assay: Dissociation constant for unactivated Fibrinogen Receptor; remark: listed apart in the source
Canis familiaris [12] = assay: Inhibition ex vivo platelet aggregation by the compound in dogs after 1 hr of administration of oral dose of 0.3 mg/kg; settings: Canis lupus familiaris
Canis familiaris [13] = assay: Inhibition ex vivo platelet aggregation by the compound in dogs after 6 hr of administration of oral dose of 0.3 mg/kg; settings: Canis lupus familiaris
Canis familiaris [14] = assay: Inhibition ex vivo platelet aggregation by the compound in dogs after 24 hr of administration of oral dose of 0.3 mg/kg; settings: Canis lupus familiaris
Canis familiaris [15] = assay: Inhibition of ex vivo platelet aggregation in dogs after 6 hr of administration of oral dose of 0.1 mg/kg; settings: Canis lupus familiaris
Canis familiaris [16] = assay: Inhibition of ex vivo platelet aggregation in dogs after 1 hr of administration of oral dose of 0.1 mg/kg; settings: Canis lupus familiaris
Canis familiaris [17] = assay: Inhibition of ex vivo platelet aggregation in dogs after 24 hr of administration of oral dose of 0.1 mg/kg; settings: Canis lupus familiaris
[18] = molecular target: Integrin alpha-IIb/beta-3 (Canis familiaris); assay: Dissociation constant for unactivated Fibrinogen Receptor; remark: listed apart in the source
Canis familiaris [19] = assay: Inhibition of ex vivo platelet aggregation in dogs after 24 hr of administration of iv bolus dose of 0.05 mg/kg; type: functional; settings: Canis lupus familiaris; outline: as §1
Canis familiaris [20] = assay: Inhibition of ex vivo platelet aggregation in dogs after 6 hr of administration of oral dose of 0.1 mg/kg; settings: Canis lupus familiaris; remark: listed apart in the source

| Structure (SMILES) | inhibition in vivo at 0.025 mg/kg (Canis familiaris [1]) | IC50 (Homo sapiens [2]) | further results |
| --- | --- | --- | --- |
| Cc1noc(C)c1S(=O)(=O)N[C@@H](CNC(=O)CC1CC(c2ccc(C(=N)N)cc2)=NO1)C(=O)O (some centres undefined) | 33% | 34 nM |  |
| Cc1noc(C)c1S(=O)(=O)N[C@H](CNC(=O)C[C@@H]1CC(c2ccc(C(=N)N)cc2)=NO1)C(=O)O |  | 120 nM | IC50 (Canis familiaris [3]): 170 nM; Kd [4]: 186 nM; Kd [5]: 253 nM |
| N=C(N)c1ccc(C2=NOC(CC(=O)NC[C@H](NS(=O)(=O)c3ccccc3C(F)(F)F)C(=O)O)C2)cc1 (some centres undefined) | 45% |  |  |
| CC(C)NS(=O)(=O)N[C@@H](CNC(=O)CC1CC(c2ccc(C(=N)N)cc2)=NO1)C(=O)O (some centres undefined) |  | 51 nM |  |
| N=C(N)c1ccc(C2=NOC(CC(=O)NC[C@H](NS(=O)(=O)c3cccc4nsnc34)C(=O)O)C2)cc1 (some centres undefined) | 0% | 91 nM |  |
| Cc1cccc(S(=O)(=O)N[C@@H](CNC(=O)C[C@@H]2CC(c3ccc(C(=N)N)cc3)=NO2)C(=O)O)c1 [listing 1 of 2 here] | 16% |  |  |
| Cc1cccc(S(=O)(=O)N[C@@H](CNC(=O)C[C@@H]2CC(c3ccc(C(=N)N)cc3)=NO2)C(=O)O)c1 [listing 2 of 2 here] |  | 35 nM |  |
| N=C(N)c1ccc(C2=NOC(CC(=O)NC[C@H](NS(=O)(=O)c3cccc4ccccc34)C(=O)O)C2)cc1 (some centres undefined) |  | 55 nM |  |
| N=C(N)c1ccc(C2=NOC(CC(=O)NC[C@H](NS(=O)(=O)Cc3ccccc3)C(=O)O)C2)cc1 (some centres undefined) | 26% | 39 nM |  |
| N=C(N)c1ccc(C2=NOC(CC(=O)NC[C@H](NS(=O)(=O)c3cccc4cccnc34)C(=O)O)C2)cc1 (some centres undefined) | 67% | 81 nM |  |
| CCCCOC(=O)N[C@@H](CNC(=O)C[C@H]1CC(c2ccc(C(=N)N)cc2)=NO1)C(=O)OC [ROXIFIBAN] |  |  | inhibition in vivo at 0.025 mg/kg (Canis familiaris [6]): 38%; inhibition in vivo at 0.025 mg/kg (Canis familiaris [7]): 100%; IC50 (Canis familiaris [8]): 27 nM; IC50 (Homo sapiens [9]): 50 nM; Kd [10]: 2.83 nM; Kd [11]: 2.36 nM; inhibition in vivo at 0.3 mg/kg (Canis familiaris [12]): 54%; inhibition in vivo at 0.3 mg/kg (Canis familiaris [13]): 76%; inhibition in vivo at 0.3 mg/kg (Canis familiaris [14]): 11% |
| N=C(N)c1ccc(C2=NO[C@@H](CC(=O)NC[C@H](NS(=O)(=O)c3ccccc3)C(=O)O)C2)cc1 |  | 190 nM |  |
| N=C(N)c1ccc(C2=NOC(CC(=O)NC[C@H](NS(=O)(=O)c3ccc4ccccc4c3)C(=O)O)C2)cc1 (some centres undefined) |  | 140 nM |  |
| N=C(N)c1ccc(C2=NOC(CC(=O)NC[C@H](NS(=O)(=O)NCCc3ccccc3)C(=O)O)C2)cc1 (some centres undefined) |  | 70 nM |  |
| Cc1cccc(S(=O)(=O)N[C@@H](CNC(=O)Cc2cc(-c3ccc(C(=N)N)cc3)no2)C(=O)O)c1 |  | 69 nM |  |
| Cc1cccc(S(=O)(=O)N[C@@H](CNC(=O)C[C@H]2CC(c3ccc(C(=N)N)cc3)=NO2)C(=O)O)c1 | 24% | 25 nM | inhibition in vivo at 0.1 mg/kg (Canis familiaris [15]): 94%; inhibition in vivo at 0.1 mg/kg (Canis familiaris [16]): 78%; inhibition in vivo at 0.1 mg/kg (Canis familiaris [17]): 60% |
| Cc1noc(C)c1S(=O)(=O)N[C@@H](CNC(=O)C[C@@H]1CC(c2ccc(C(=N)N)cc2)=NO1)C(=O)O |  | 29 nM | IC50 (Canis familiaris [3]): 21 nM; Kd [4]: 2.7 nM; Kd [18]: 3.7 nM |
| N=C(N)c1ccc(C2=NOC(CC(=O)NC[C@H](NS(=O)(=O)c3ccccc3Br)C(=O)O)C2)cc1 (some centres undefined) |  | 36 nM | inhibition in vivo at 0.05 mg/kg (Canis familiaris [19]): 100% |
| CC(=O)Nc1cnc(S(=O)(=O)N[C@@H](CNC(=O)CC2CC(c3ccc(C(=N)N)cc3)=NO2)C(=O)O)s1 (some centres undefined) | 68% | 53 nM |  |
| Cc1ccccc1S(=O)(=O)N[C@@H](CNC(=O)C[C@H]1CC(c2ccc(C(=N)N)cc2)=NO1)C(=O)O |  | 130 nM | inhibition in vivo at 0.1 mg/kg (Canis familiaris [20]): 92%; inhibition in vivo at 0.1 mg/kg (Canis familiaris [16]): 39%; inhibition in vivo at 0.1 mg/kg (Canis familiaris [17]): 65% |
| Cc1cccc(S(=O)(=O)N(C)[C@@H](CNC(=O)C[C@H]2CC(c3ccc(C(=N)N)cc3)=NO2)C(=O)O)c1 |  | 95 nM |  |
| Cc1ccc(S(=O)(=O)N[C@@H](CNC(=O)CC2CC(c3ccc(C(=N)N)cc3)=NO2)C(=O)O)cc1 (some centres undefined) |  | 37 nM |  |
